pKi: −log10 of the molar value.
What was measured:
D(2) dopamine receptor [1] = target: T1, D(2) dopamine receptor (Homo sapiens, UniProt P14416); test: Antagonist activity at D2 receptor (unknown origin) expressed in Flp-In TREx 293 cells coexpressing chimeric Gqi5 protein assessed as calcium accumulation by Fluo-8AM dye based fluorescence analysis; type: functional, cell-based
HEK293 = test: Ratio of Ki for human D3 receptor expressed in HEK293 cell membrane to Ki for human D2L receptor expressed in HEK cell membrane; type: cell-based
Method in brief: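 Competition binding with [3H]methylspiperone on membranes from stable HEK cells. […] Incubation 90 min at room temperature in EBSS with sodium metabisulfite, nonspecific binding with 4 µM (+)-butaclamol, then GF/C filtration and scintillation counting. Ki from IC50 via Cheng–Prusoff.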

D(3) dopamine receptor [2] = target: T2, D(3) dopamine receptor (Homo sapiens, UniProt P35462); test: Displacement of [3H]methylspiperone from human D3 receptor expressed in HEK293 cell membrane after 90 mins by scintillation counting analysis; type: cell membranes
D(2) dopamine receptor [3] = target: T1, D(2) dopamine receptor; test: Antagonist activity at ProLink-tagged D2 receptor (unknown origin) expressed in CHO cells assessed as inhibition of dopamine-stimulated beta-arrestin binding treated for 90 mins prior to dopamine challenge by PathHunter DiscoveRx assay; type: cell-based
D(3) dopamine receptor [4] = target: T2, D(3) dopamine receptor; test: Antagonist activity at ProLink-tagged D3 receptor (unknown origin) expressed in CHO cells assessed as inhibition of dopamine-stimulated beta-arrestin binding treated for 90 mins prior to dopamine challenge by PathHunter DiscoveRx assay; type: cell-based
CHO = test: Ratio of AC50 for ProLink-tagged D3 receptor (unknown origin) expressed in CHO cells to AC50 for ProLink-tagged D2 receptor (unknown origin) expressed in CHO cells by beta-arrestin assay; type: cell-based; settings: Homo sapiens
D(2) dopamine receptor [5] = target: T1, D(2) dopamine receptor; test: Displacement of [3H]methylspiperone from human D2L receptor expressed in HEK cell membrane after 90 mins by scintillation counting analysis; type: cell membranes, HEK293

T2 sequence (P35462 whole entry): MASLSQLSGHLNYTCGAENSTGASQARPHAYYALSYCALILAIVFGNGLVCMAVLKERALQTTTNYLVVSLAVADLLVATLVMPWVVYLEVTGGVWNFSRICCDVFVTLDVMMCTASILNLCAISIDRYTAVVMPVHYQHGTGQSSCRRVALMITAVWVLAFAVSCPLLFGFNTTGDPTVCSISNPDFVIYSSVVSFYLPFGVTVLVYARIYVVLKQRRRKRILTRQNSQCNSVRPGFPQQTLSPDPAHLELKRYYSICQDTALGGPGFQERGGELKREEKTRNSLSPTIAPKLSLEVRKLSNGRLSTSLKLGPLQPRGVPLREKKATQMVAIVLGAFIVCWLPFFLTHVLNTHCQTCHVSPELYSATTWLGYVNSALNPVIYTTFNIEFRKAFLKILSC
T1 sequence (P14416 whole entry): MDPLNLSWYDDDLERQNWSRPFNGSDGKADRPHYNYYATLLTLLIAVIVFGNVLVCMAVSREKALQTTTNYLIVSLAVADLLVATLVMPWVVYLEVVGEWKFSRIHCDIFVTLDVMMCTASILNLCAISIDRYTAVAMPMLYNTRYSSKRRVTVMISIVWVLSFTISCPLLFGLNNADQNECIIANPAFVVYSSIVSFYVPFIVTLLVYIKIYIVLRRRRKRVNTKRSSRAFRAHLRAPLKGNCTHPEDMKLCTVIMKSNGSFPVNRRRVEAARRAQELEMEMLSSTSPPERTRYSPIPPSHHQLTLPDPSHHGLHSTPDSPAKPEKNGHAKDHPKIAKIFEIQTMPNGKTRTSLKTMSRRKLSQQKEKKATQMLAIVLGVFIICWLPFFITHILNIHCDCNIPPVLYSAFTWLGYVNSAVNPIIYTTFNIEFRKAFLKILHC

CCN1C(=O)c2ccccc2[S+]([O-])c2ccc(C(=O)Nc3ccc(OC)cc3)cc21 (racemic)
AC50 (D(2) dopamine receptor [1]): 141 nM

CCN1C(=O)c2ccccc2[S+]([O-])c2ccc(C(=O)Nc3ccccc3)cc21 (racemic)
AC50 (D(2) dopamine receptor [1]): 887 nM

COc1ccc(CNC(=O)c2cccc(N3C(=O)c4ccccc4C3=O)c2)cc1
AC50 (D(2) dopamine receptor [1]): > 77000 nM

CCN1C(=O)c2ccccc2[S@+]([O-])c2ccc(C(=O)NCc3ccc(C#N)cc3)cc21
Ratio Ki (HEK293): 5.7
AC50 (D(2) dopamine receptor [1]): 112 nM
pKi (D(3) dopamine receptor [2]): 6.89
AC50 (D(2) dopamine receptor [3]): 257 nM
AC50 (D(3) dopamine receptor [4]): 1620 nM
Ratio (CHO): 6.3
pKi (D(2) dopamine receptor [5]): 7.64

CN1C(=O)c2ccccc2[S@+]([O-])c2ccc(C(=O)NCc3ccc(Cl)cc3)cc21
AC50 (D(2) dopamine receptor [1]): 280 nM
AC50 (D(2) dopamine receptor [3]): 2890 nM
AC50 (D(3) dopamine receptor [4]): 10200 nM
Ratio (CHO): 4.5

CCN1C(=O)c2ccccc2[S+]([O-])c2ccc(C(=O)NCc3ccc(C(F)(F)F)cc3)cc21 (racemic)
AC50 (D(2) dopamine receptor [1]): 141 nM

CCN1C(=O)c2ccccc2[S@+]([O-])c2ccc(C(=O)NCc3ccc(F)cc3)cc21
Ratio Ki (HEK293): 2.6
AC50 (D(2) dopamine receptor [1]): 56 nM
pKi (D(3) dopamine receptor [2]): 6.64
AC50 (D(2) dopamine receptor [3]): 576 nM
AC50 (D(3) dopamine receptor [4]): 3240 nM
Ratio (CHO): 5.6
pKi (D(2) dopamine receptor [5]): 7.05

COc1ccc(CNC(=O)c2ccc3c(c2)C(=O)c2ccccc2C3=O)cc1
AC50 (D(2) dopamine receptor [1]): > 77000 nM

CN1C(=O)c2ccccc2[S+]([O-])c2ccc(C(=O)NCc3cccnc3)cc21 (racemic)
AC50 (D(2) dopamine receptor [1]): 281 nM

CN1C(=O)c2ccccc2[S+]([O-])c2ccc(C(=O)NCCc3cccs3)cc21 (racemic)
AC50 (D(2) dopamine receptor [1]): 89 nM
pKi (D(3) dopamine receptor [2]): 5.04
AC50 (D(2) dopamine receptor [3]): 913 nM
AC50 (D(3) dopamine receptor [4]): 20400 nM
pKi (D(2) dopamine receptor [5]): 6.72

CCN1C(=O)c2ccccc2[S+]([O-])c2ccc(C(=O)NCc3ccc(C(C)(C)C)cc3)cc21 (racemic)
AC50 (D(2) dopamine receptor [1]): 353 nM

CN1C(=O)c2ccccc2[S+]([O-])c2ccc(C(=O)NCc3ccc(Cl)cc3)cc21 (racemic)
AC50 (D(2) dopamine receptor [1]): 141 nM

COc1ccc(CNC(=O)c2ccc3c(c2)N(Cc2ccccc2)C(=O)c2ccccc2[S+]3[O-])cc1 (racemic)
AC50 (D(2) dopamine receptor [1]): 8870 nM

CCN1C(=O)c2ccccc2[S+]([O-])c2ccc(NC(=O)Cc3ccc(F)cc3)cc21 (racemic)
AC50 (D(2) dopamine receptor [1]): 223 nM

CCN1C(=O)c2ccccc2[S+]([O-])c2ccc(C(=O)NCCc3ccc(OC)cc3)cc21 (racemic)
AC50 (D(2) dopamine receptor [1]): 353 nM

CCN1C(=O)c2ccccc2[S@+]([O-])c2ccc(C(=O)N[C@H](C)c3ccc(Br)cc3)cc21
Ratio Ki (HEK293): 1.7
AC50 (D(2) dopamine receptor [1]): 223 nM
pKi (D(3) dopamine receptor [2]): 6.06
AC50 (D(2) dopamine receptor [3]): 1290 nM
AC50 (D(3) dopamine receptor [4]): 9130 nM
Ratio (CHO): 7.1
pKi (D(2) dopamine receptor [5]): 6.28

CN1C(=O)c2ccccc2[S@+]([O-])c2ccc(C(=O)NCCN3CCCC3)cc21
Ratio Ki (HEK293): 1.7
AC50 (D(2) dopamine receptor [1]): 70 nM
pKi (D(3) dopamine receptor [2]): 6.46
AC50 (D(2) dopamine receptor [3]): 363 nM
AC50 (D(3) dopamine receptor [4]): 4570 nM
Ratio (CHO): 12.6
pKi (D(2) dopamine receptor [5]): 6.68

CCN1C(=O)c2ccccc2[S+]([O-])c2ccc(C(=O)NC(C)c3ccccc3)cc21 (racemic)
AC50 (D(2) dopamine receptor [1]): 560 nM

CN1C(=O)c2ccccc2[S+]([O-])c2ccc(C(=O)NCc3ccc(F)cc3)cc21 (racemic)
AC50 (D(2) dopamine receptor [1]): 353 nM

CN1C(=O)c2ccccc2[S+]([O-])c2ccc(C(=O)NCc3ccc(Br)cc3)cc21 (racemic)
AC50 (D(2) dopamine receptor [1]): 71 nM

CCN1C(=O)c2ccccc2[S+]([O-])c2ccc(C(=O)NCc3ccc(S(C)(=O)=O)cc3)cc21 (racemic)
AC50 (D(2) dopamine receptor [1]): 353 nM

CCN1C(=O)c2ccccc2S(=O)(=O)c2ccc(C(=O)NCc3ccc(OC)cc3)cc21
AC50 (D(2) dopamine receptor [1]): > 77000 nM

CN1C(=O)c2ccccc2[S+]([O-])c2ccc(C(=O)NCCN3CCCCC3)cc21 (racemic)
AC50 (D(2) dopamine receptor [1]): 112 nM

COc1ccc(CNC(=O)c2ccc3c(c2)NC(=O)c2ccccc2[S+]3[O-])cc1 (racemic)
AC50 (D(2) dopamine receptor [1]): 887 nM

CN1C(=O)c2ccccc2[S+]([O-])c2ccc(C(=O)NCc3cccc(Cl)c3)cc21 (racemic)
AC50 (D(2) dopamine receptor [1]): 281 nM

CCCN1C(=O)c2ccccc2[S+]([O-])c2ccc(C(=O)NCc3ccc(OC)cc3)cc21 (racemic)
AC50 (D(2) dopamine receptor [1]): 705 nM

CCN1C(=O)c2ccccc2[S+]([O-])c2ccc(C(=O)N(C)Cc3ccc(OC)cc3)cc21 (racemic)
AC50 (D(2) dopamine receptor [1]): > 77000 nM

CCN1C(=O)c2ccccc2[S+]([O-])c2ccc(C(=O)NCc3ccc4c(c3)OCO4)cc21 (racemic)
AC50 (D(2) dopamine receptor [1]): 353 nM

CCN1C(=O)c2ccccc2[S+]([O-])c2ccc(C(=O)NCc3ccc(C#N)cc3)cc21 (racemic)
AC50 (D(2) dopamine receptor [1]): 141 nM

CCN1C(=O)c2ccccc2[S+]([O-])c2ccc(C(=O)NCc3ccc(SC)cc3)cc21 (racemic)
AC50 (D(2) dopamine receptor [1]): 223 nM

CCN1C(=O)c2ccccc2[S+]([O-])c2ccc(C(=O)NCc3ccc(C)cc3)cc21 (racemic)
AC50 (D(2) dopamine receptor [1]): 177 nM

CN1C(=O)c2ccccc2[S+]([O-])c2ccc(C(=O)NCc3ccccn3)cc21 (racemic)
AC50 (D(2) dopamine receptor [1]): 11200 nM

CN1C(=O)c2ccccc2[S+]([O-])c2ccc(C(=O)Nc3ccccc3)cc21 (racemic)
AC50 (D(2) dopamine receptor [1]): 1580 nM

CCN1C(=O)c2ccccc2[S+]([O-])c2ccc(C(=O)NCc3cc(OC)c(OC)c(OC)c3)cc21 (racemic)
AC50 (D(2) dopamine receptor [1]): 1770 nM

CCN1C(=O)c2ccccc2[S+]([O-])c2ccc(C(=O)OCc3ccc(OC)cc3)cc21 (racemic)
AC50 (D(2) dopamine receptor [1]): > 77000 nM

COc1ccc(NC(=O)c2ccc3c(c2)N(C)C(=O)c2ccccc2[S+]3[O-])cc1 (racemic)
AC50 (D(2) dopamine receptor [1]): 353 nM

CCN1C(=O)c2ccccc2[S+]([O-])c2ccc(C(=O)NCc3ccc(Cl)cc3)cc21 (racemic)
AC50 (D(2) dopamine receptor [1]): 509 nM

CN1C(=O)c2ccccc2[S@+]([O-])c2ccc(C(=O)NCc3cccnc3)cc21
Ratio Ki (HEK293): 70
AC50 (D(2) dopamine receptor [1]): 445 nM
pKi (D(3) dopamine receptor [2]): 4.68
AC50 (D(2) dopamine receptor [3]): 2890 nM
AC50 (D(3) dopamine receptor [4]): 14500 nM
Ratio (CHO): 5
pKi (D(2) dopamine receptor [5]): 6.51

CCN1C(=O)c2ccccc2[S+]([O-])c2ccc(C(=O)NCc3ccc(F)cc3)cc21 (racemic)
AC50 (D(2) dopamine receptor [1]): 89 nM

CCN1C(=O)c2ccccc2[S+]([O-])c2ccc(C(=O)NCc3cccc(OC)c3)cc21 (racemic)
AC50 (D(2) dopamine receptor [1]): 112 nM

CCN1C(=O)c2ccccc2[S@+]([O-])c2ccc(C(=O)N[C@H](C)c3ccc4ccccc4c3)cc21
Ratio Ki (HEK293): 11.7
AC50 (D(2) dopamine receptor [1]): 353 nM
pKi (D(3) dopamine receptor [2]): 5.47
AC50 (D(2) dopamine receptor [3]): 2890 nM
AC50 (D(3) dopamine receptor [4]): 32400 nM
Ratio (CHO): 11.2
pKi (D(2) dopamine receptor [5]): 6.54

CN1C(=O)c2ccccc2[S+]([O-])c2ccc(C(=O)NCc3ccccc3)cc21 (racemic)
AC50 (D(2) dopamine receptor [1]): 223 nM

CCN1C(=O)c2ccccc2[S+]([O-])c2ccc(C(=O)NCc3ccccc3)cc21 (racemic)
AC50 (D(2) dopamine receptor [1]): 445 nM

CCN1C(=O)c2ccccc2[S+]([O-])c2ccc(NC(=O)Cc3ccc(OC)cc3)cc21 (racemic)
AC50 (D(2) dopamine receptor [1]): 705 nM

CCN(Cc1ccccc1)C(=O)c1ccc2c(c1)N(CC)C(=O)c1ccccc1[S+]2[O-] (racemic)
AC50 (D(2) dopamine receptor [1]): 56000 nM

CN(C)CCCNC(=O)c1ccc2c(c1)N(C)C(=O)c1ccccc1[S+]2[O-] (racemic)
AC50 (D(2) dopamine receptor [1]): 560 nM

CCN1C(=O)c2ccccc2Sc2ccc(C(=O)NCc3ccc(OC)cc3)cc21
AC50 (D(2) dopamine receptor [1]): 705 nM

CCN1C(=O)c2ccccc2[S+]([O-])c2ccc(C(=O)NCc3ccccc3OC)cc21 (racemic)
AC50 (D(2) dopamine receptor [1]): 4460 nM

CN1C(=O)c2ccccc2[S@+]([O-])c2ccc(C(=O)NCc3ccc(Br)cc3)cc21
Ratio Ki (HEK293): 1.5
AC50 (D(2) dopamine receptor [1]): 89 nM
pKi (D(3) dopamine receptor [2]): 6.43
AC50 (D(2) dopamine receptor [3]): 1020 nM
AC50 (D(3) dopamine receptor [4]): 4570 nM
Ratio (CHO): 4.5
pKi (D(2) dopamine receptor [5]): 6.62

COc1ccc(CNC(=O)c2ccc3c(c2)N(C)C(=O)c2ccccc2[S+]3[O-])cc1 (racemic)
AC50 (D(2) dopamine receptor [1]): 112 nM

CN1C(=O)c2ccccc2[S+]([O-])c2ccc(C(=O)NCCN3CCCC3)cc21 (racemic)
AC50 (D(2) dopamine receptor [1]): 89 nM

CN1C(=O)c2ccccc2[S@@+]([O-])c2ccc(C(=O)NCCc3cccs3)cc21
AC50 (D(2) dopamine receptor [1]): > 77000 nM
pKi (D(3) dopamine receptor [2]): < 4.30
AC50 (D(2) dopamine receptor [3]): > 77000 nM
AC50 (D(3) dopamine receptor [4]): > 77000 nM
pKi (D(2) dopamine receptor [5]): < 4.30

Source: ChEMBL document CHEMBL3232915, “Discovery, optimization, and characterization of novel D2 dopamine receptor selective antagonists” (J Med Chem, 2014)
